According to paper PMC4327868 (Chemical research in toxicology, 2013):

Columns and labels:
Assay type in all cases: cell-based
PC6-3 cells [1] = assay: DA-supplemented dopamine metabolism; conditions: 10 μM dieldrin, cells spiked with 100 μM DA 15 min prior, 4 h, vs control
Procedure, shortened: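 PC6-3 cells seeded at 6 × 10^4 cells/well, NGF-differentiated (50 ng/mL, 4 days), and given 100 μM DA 15 min before 4 h exposure to test compound (10, 30, 100 or 300 μM) in HEPES-buffered saline. Extracellular DOPAL was measured by capillary C18 HPLC with photodiode-array detection and quantified against a standard curve. Reported as % control; mean ± SEM, n = 3 or 4.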

PC6-3 cells [2] = assay: Extracellular dopamine metabolites; conditions: 300 μM
Procedure, shortened: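 NGF-differentiated PC6-3 cells were given test compound (0, 10, 25, 50, 100 or 300 μM; 0.6% DMSO) in HEPES-buffered saline, pH 7.4. Extracellular aliquots taken at 0, 1 and 4 h went into 5% perchloric acid and were centrifuged. DOPAL, DOPAC and DOPET were run on isocratic C18 HPLC (0.1% TFA, 6% ACN), read at 202/280 nm, and quantified against standard curves. Mean ± SD, n = 3.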

PC6-3 cells [3] = assay: Cytotoxicity by lactate dehydrogenase; conditions: 4 h, even at high concentrations (900 μM)

Q: With ClC1=C(Cl)[C@]2(Cl)[C@@H]3[C@@H]4C[C@@H]([C@H]5O[C@@H]45)[C@@H]3[C@@]1(Cl)C2(Cl)Cl [dieldrin] as the molecule, how does the “increase in extracellular DOPAL levels” value (PC6-3 cells [1]) read?
A: The value was ~200%.

Q: For ClC1=C(Cl)C2(Cl)C3CC4OC4CC3C1(Cl)C2(Cl)Cl (stereo not drawn) [desmethylene dieldrin, 1,8,9,10,11,11-Hexachloro-4,5-epoxy-2,3-7,6-endotricyclo[6.2.1.0^2,7]undec-9-ene], which “increase of extracellular DOPAL concentration” value (PC6-3 cells [2]) is on record?
A: Its value is 10 fold.

Q: ClC1=C(Cl)C2(Cl)C3C4CC(C5OC45)C3C1(Cl)C2(Cl)Cl (stereo not drawn) [endrin] was tested. Which “cytotoxicity (LDH release)” value (PC6-3 cells [3]) did it give?
A: Its value is “no cytotoxicity”.
